Data reported in ChEMBL document CHEMBL1143122, “Novel analogs of D-e-MAPP and B13. Part 1: synthesis and evaluation as potential anticancer agents” (Bioorg Med Chem, 2008).

How the values were obtained:
HCT-116 = assay: Antiproliferative activity against human HCT116 cells after 48 hrs; type: functional; conditions: HCT-116, 48 h
Summary of the method: (§1)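 NCI 60-cell screen. Cells were grown in RPMI 1640 with 5% FBS and 2 mM L-glutamine, then plated at 5,000–40,000 cells/well according to doubling time and preincubated for 24 h at 37 °C in 5% CO2. Compounds were dissolved in DMSO at 400× the top final concentration and tested at five 10-fold dilutions from 10−4 to 10−8 M for 48 h. Growth was read spectrophotometrically; GI50 is 50% net protein reduction.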

Hs-578T = assay: Antiproliferative activity against human HS578T cells after 48 hrs; type: functional; summary of the method: as §1
NCI-H226 = assay: Antiproliferative activity against human NCI-H226 cells after 48 hrs; type: functional; conditions: NCI-H226, 48 h; summary of the method: as §1
OVCAR-4 = assay: Antiproliferative activity against human OVCAR4 cells after 48 hrs; type: functional; conditions: OVCAR-4, 48 h; summary of the method: as §1
SW-620 = assay: Antiproliferative activity against human SW620 cells after 48 hrs; type: functional; conditions: SW-620, 48 h
Summary of the method: (§2)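 NCI 60-cell-line screen. Lines grown in RPMI 1640 with 5% fetal bovine serum and 2 mM L-glutamine, plated at 5,000–40,000 cells/well according to doubling time, left 24 h at 37 °C in 5% CO2. Drug stocks in DMSO at 400-fold the top final concentration. Five 10-fold dilutions, 10−4 to 10−8 M, incubated 48 h. Growth read spectrophotometrically as net protein; GI50 taken as 50% reduction.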

NCI-H23 = assay: Antiproliferative activity against human NCI-H23 cells after 48 hrs; type: functional; conditions: NCI-H23, 48 h; summary of the method: as §1
COLO 205 = assay: Antiproliferative activity against human COLO205 cells after 48 hrs; type: functional; conditions: COLO 205, 48 h; summary of the method: as §1
SNB-19 = assay: Antiproliferative activity against human SNB19 cells after 48 hrs; type: functional; conditions: SNB-19, 48 h; summary of the method: as §1
NCI-H522 = assay: Antiproliferative activity against human NCI-H522 cells after 48 hrs; type: functional; conditions: NCI-H522, 48 h; summary of the method: as §1
[1] = Antiproliferative activity against human HL60(TB) cells after 48 hrs; type: functional, HL-60(TB); conditions: HL-60, 48 h
Summary of the method: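 NCI 60-line panel screen: cells grown in RPMI 1640 with 5% fetal bovine serum and 2 mM L-glutamine, plated at 5,000–40,000 cells/well by doubling time, and preincubated 24 h at 37 °C in 5% CO2. Drugs were solubilised in DMSO at 400-fold the final maximum and tested at five 10-fold dilutions from 10−4 to 10−8 M for 48 h. Net protein was read spectrophotometrically, and the concentration giving 50% reduction was reported as log10 GI50.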

ACHN = assay: Antiproliferative activity against human ACHN cells after 48 hrs; type: functional; summary of the method: as §1
SK-MEL-5 = assay: Antiproliferative activity against human SKMEL5 cells after 48 hrs; type: functional; conditions: SK-MEL-5, 48 h; summary of the method: as §1
A498 = assay: Antiproliferative activity against human A498 cells after 48 hrs; type: functional; conditions: A498, 48 h; summary of the method: as §1
M14 = assay: Antiproliferative activity against human M14 cells after 48 hrs; type: functional; conditions: M14, 48 h; summary of the method: as §1
KM12 = assay: Antiproliferative activity against human KM12 cells after 48 hrs; type: functional; conditions: Homo sapiens, KM12, 48 h; summary of the method: as §1
PC-3 = assay: Antiproliferative activity against human PC3 cells after 48 hrs; type: functional; conditions: PC-3, 48 h; summary of the method: as §1
TK-10 = assay: Antiproliferative activity against human TK10 cells after 48 hrs; type: functional; conditions: TK-10, 48 h; summary of the method: as §2
RXF 393 = assay: Antiproliferative activity against human RXF393 cells after 48 hrs; type: functional; conditions: RXF 393, 48 h; summary of the method: as §1
[2] = Antiproliferative activity against human NCI-ADR-RES cells after 48 hrs; type: functional; summary of the method: as §1
A549 = assay: Antiproliferative activity against human A549 cells after 48 hrs; type: functional; conditions: A549, 48 h; summary of the method: as §1
SF-539 = assay: Antiproliferative activity against human SF539 cells after 48 hrs; type: functional; conditions: SF-539, 48 h; summary of the method: as §1
HT-29 = assay: Antiproliferative activity against human HT29 cells after 48 hrs; type: functional; conditions: HT-29, 48 h; summary of the method: as §1
SN12C = assay: Antiproliferative activity against human SN12C cells after 48 hrs; type: functional; summary of the method: as §1
786-0 = assay: Antiproliferative activity against human 786-0 cells after 48 hrs; type: functional; conditions: 786-0, 48 h; summary of the method: as §1
SF-295 = assay: Antiproliferative activity against human SF295 cells after 48 hrs; type: functional; conditions: SF-295, 48 h; summary of the method: as §1
HCC 2998 = assay: Antiproliferative activity against human HCC2998 cells after 48 hrs; type: functional; conditions: HCC 2998, 48 h; summary of the method: as §1
CCRF-CEM = assay: Antiproliferative activity against human CCRF-CEM cells after 48 hrs; type: functional; summary of the method: as §1
OVCAR-3 = assay: Antiproliferative activity against human OVCAR-3 cells after 48 hrs; type: functional; conditions: OVCAR-3, 48 h; summary of the method: as §1
Malme-3M = assay: Antiproliferative activity against human MALME3M cells after 48 hrs; type: functional; summary of the method: as §1
IGROV-1 = assay: Antiproliferative activity against human IGROV1 cells after 48 hrs; type: functional; conditions: IGROV-1, 48 h; summary of the method: as §1
[3] = read-out: Log LC50 (the source's name) (converted)

## CCCCCCCCCCCCCCN[C@H](CO)[C@H](O)c1ccccc1
HCT-116
  GI50: 1.74 µM
  LC50: 5.62 µM
HCT-116; read-out: Log TGI (converted)
  TGI: 3.16 µM
Hs-578T
  GI50: 2.82 µM
  LC50: > 100 µM
Hs-578T; read-out: Log TGI (converted)
  TGI: 6.46 µM
NCI-H226
  GI50: 3.24 µM
NCI-H226; [3]
  CC50: > 100 µM
NCI-H226; read-out: Log TGI (converted)
  TGI: 11.7 µM
OVCAR-4
  GI50: 1.91 µM
OVCAR-4; read-out: Log TGI (converted)
  TGI: 3.8 µM
SW-620
  GI50: 2.4 µM
  LC50 (concentration killing 50% of cells): > 100 µM
NCI-H23
  GI50: 3.55 µM
NCI-H23; [3]
  CC50: 64.6 µM
NCI-H23; read-out: Log TGI (converted)
  TGI: 9.77 µM
COLO 205
  GI50: 1.86 µM
COLO 205; [3]
  CC50: 6.17 µM
COLO 205; read-out: Log TGI (converted)
  TGI: 3.39 µM
SNB-19
  GI50: 1.78 µM
SNB-19; read-out: Log TGI (converted)
  TGI: 3.24 µM
NCI-H522
  GI50: 2 µM
NCI-H522; read-out: Log TGI (converted)
  TGI: 3.8 µM
[1]
  GI50: 3.31 µM
  LC50: 8.51 µM
[1]; read-out: Log TGI (converted)
  TGI: 3.72 µM
ACHN
  GI50: 1.74 µM
ACHN; [3]
  CC50: 5.62 µM
ACHN; read-out: Log TGI (converted)
  TGI: 3.16 µM
SK-MEL-5
  GI50: 2.14 µM
SK-MEL-5; read-out: Log TGI (converted)
  TGI: 4.07 µM
A498
  GI50: 18.2 µM
A498; [3]
  CC50: > 100 µM
A498; read-out: Log TGI (converted)
  TGI: 42.7 µM
M14
  GI50: 1.86 µM
  LC50: 5.89 µM
M14; read-out: Log TGI (converted)
  TGI: 3.31 µM
KM12
  GI50: 1.86 µM
KM12; [3]
  CC50: 5.89 µM
KM12; read-out: Log TGI (converted)
  TGI: 3.31 µM
PC-3
  GI50: 1.58 µM
  LC50: 5.5 µM
PC-3; read-out: Log TGI (converted)
  TGI: 2.95 µM
TK-10
  GI50: 2 µM
TK-10; [3]
  CC50: 13.8 µM
TK-10; read-out: Log TGI (converted)
  TGI: 4.68 µM
RXF 393
  GI50: 1.15 µM
RXF 393; [3]
  CC50: 5.13 µM
RXF 393; read-out: Log TGI (converted)
  TGI: 2.45 µM
[2]
  GI50: 2.09 µM
  LC50: 6.92 µM
[2]; read-out: Log TGI (converted)
  TGI: 3.8 µM
A549
  GI50: 1.7 µM
A549; [3]
  CC50: 6.03 µM
A549; read-out: Log TGI (converted)
  TGI: 3.24 µM
SF-539
  GI50: 1.55 µM
  LC50: 6.03 µM
SF-539; read-out: Log TGI (converted)
  TGI: 3.09 µM
HT-29
  GI50: 1.7 µM
  LC50: 5.62 µM
HT-29; read-out: Log TGI (converted)
  TGI: 3.09 µM
SN12C
  GI50: 1.74 µM
  LC50 (50% net cell kill): 6.46 µM
SN12C; read-out: Log TGI (converted)
  TGI: 3.31 µM
786-0
  GI50: 1.62 µM
786-0; [3]
  CC50: 5.62 µM
786-0; read-out: Log TGI (converted)
  TGI: 3.02 µM
SF-295
  GI50: 1.86 µM
  LC50: 6.76 µM
SF-295; read-out: Log TGI (converted)
  TGI: 3.55 µM
HCC 2998
  GI50: 1.66 µM
HCC 2998; [3]
  CC50: 5.62 µM
HCC 2998; read-out: Log TGI (converted)
  TGI: 3.09 µM
CCRF-CEM
  GI50: 1.58 µM
CCRF-CEM; [3]
  CC50: 7.94 µM
CCRF-CEM; read-out: Log TGI (converted)
  TGI: 3.55 µM
OVCAR-3
  GI50: 1.91 µM
OVCAR-3; read-out: Log TGI (converted)
  TGI: 4.07 µM
Malme-3M
  GI50: 2.09 µM
  LC50: 9.55 µM
Malme-3M; read-out: Log TGI (converted)
  TGI: 3.8 µM
IGROV-1
  GI50: 1.55 µM
IGROV-1; read-out: Log TGI (converted)
  TGI: 3.24 µM
